An excerpt weighted towards active compounds, which were near 4.5% of everything screened.
MDM2 E3 inh = Mdm2 E3 ligase (human) inhibition; cell-based MDM2 ubiquitination luciferase reporter, 2 h; 0 = plate control, 100 = twice control, blank-subtracted; signal enhancement, % at 5 µM; hit rate 0.11% among 210,000;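 active means signal enhancement of 30% or more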;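 further: luminescence tracks abundance of the self-degrading MDM2-luciferase fusion protein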
Target sequence (Q00987 whole entry, looked up, the tested form may be a part): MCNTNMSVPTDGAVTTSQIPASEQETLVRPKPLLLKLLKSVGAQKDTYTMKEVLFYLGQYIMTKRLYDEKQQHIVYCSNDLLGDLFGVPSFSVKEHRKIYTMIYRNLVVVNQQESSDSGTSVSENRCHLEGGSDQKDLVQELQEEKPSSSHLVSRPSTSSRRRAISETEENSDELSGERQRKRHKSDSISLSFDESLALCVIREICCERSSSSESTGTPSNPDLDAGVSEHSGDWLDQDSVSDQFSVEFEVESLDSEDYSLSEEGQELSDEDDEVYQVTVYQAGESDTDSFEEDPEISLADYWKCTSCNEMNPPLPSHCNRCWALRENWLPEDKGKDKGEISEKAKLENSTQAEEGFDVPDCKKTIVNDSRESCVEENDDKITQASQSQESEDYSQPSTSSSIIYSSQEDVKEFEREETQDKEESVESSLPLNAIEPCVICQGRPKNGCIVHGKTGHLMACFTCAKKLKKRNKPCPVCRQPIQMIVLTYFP
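Test system: mammalian cells stably expressing self-ubiquitinating, self-degrading MDM2 E3–luciferase fusion; Amount: 2000 cells in each well; Medium: DMEM; Schedule: 4 h settle plus 2 h compound, 37 °C; Technique: SteadyLite luciferase luminescence after 15 min room-temperature reagent incubation; Benchmarks: plate control and blank wells.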
PERK inh = inhibitors of human PERK kinase; Q9NZJ5; CHO PERK-DD fusion, SEAP luminescence translation reporter; inhibition, % at 5.6 µM; hit rate 0.17% among 220,000; AID 1416;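 active means inhibition above the mean inhibition of all tested compounds plus 3 SD, set separately per screening campaign, cut at about 2.9% in these data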;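 further: PERK kinase domain activated by AP20187 dimerizer at 100 nM; 0% = DMSO with dimerizer and 100% = rapamycin at 8.4 µM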
AHR act = activates the human aryl hydrocarbon receptor | P35869 | AHR-responsive luciferase reporter cells, luminescence | activation, % at 5 µM | hit rate 2.5% among 320,000 | AID 2796; in the data active means activation above about 47%;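 further: 0% = vehicle wells and 100% = reference agonist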
STAT1 activator = increases IFN-gamma driven STAT1 reporter signal. NIH 3T3 STAT1-luciferase reporter, luminescence; 100% = IFN-gamma alone, no compound. activation (% of control), % at 5.5 µM. hit rate 2.6% among 200,000;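 active means activation above the screen-wide mean activation plus 3 SD, cut at about 130% in these data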;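 further: raw ratio to IFN-gamma control signal so 100% means no change and 0% no light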
NF-kB expr up = NF-kB expression increase, human neuronal cells. NF-kB reporter expression; hits give high values. fold change at 12.5 µM. hit rate 1.6% among 190,000. AID 1239; in the data active means fold change above about 3.3
APP 5'UTR act = APP 5'UTR luciferase reporter activation | SH-SY5Y APP 5'UTR luciferase reporter, luminescence; zero percent = DMSO vehicle wells | activation, % at 2 µM | hit rate 1% among 190,000 | AID 1276;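 active means activation above a set limit, based on mean plus 3 SD of controls, cut at about 140% in these data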
STAT1 activ conf = STAT1 activation, confirmation assay; shares compounds with STAT1 activator; AID 1262; activation (% of control), % at 5.7 µM; NIH 3T3 STAT1-luciferase reporter, IFN-gamma potentiation, luminescence; 100% = IFN-gamma EC80 alone, no compound; hit rate 97% among 1,200;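 active means activation above a set limit carried over from the earlier primary STAT1 screen, cut at about 140% in these data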;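 further: simple ratio to median IFN-gamma plus DMSO wells so 0% means no light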
NFkB act = NF-kappaB activation in STAT1 activator counter-screen | hit rate 43% among 1,200 | HEK293T NF-kB luciferase reporter, TNF-alpha stimulated, luminescence; 100% = TNF-alpha with vehicle only | activation (% of control), % at 5.7 µM | shares compounds with STAT1 activator;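 active means activation above the mean of solvent-only control wells plus 3 SD, set per campaign, cut at about 130% in these data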;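 further: TNF-alpha given at a submaximal dose yielding about 80% of full reporter signal; values are well signal over median control so 100% means no change and 0% no light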
STAT3 act STAT1c = activates human STAT3, counter-screen to STAT1 activators; shares compounds with STAT1 activator; U3A cells STAT3-luciferase reporter, IL-6, luminescence; cells lack STAT1; 100 = IL-6 alone, no compound effect; activation (% of control), % at 5.7 µM; hit rate 46% among 1,200;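 active means activation above the solvent-only control well mean plus 3 SD, set per plate batch, cut at about 110% in these data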;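 further: 0% = no luminescence and 100% = median IL-6 plus DMSO wells; higher means more STAT3 reporter activation so hits are non-selective activators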
Numbers without * were called inactive; . = no result shown.

SMILES	MDM2 E3 inh	PERK inh	AHR act	STAT1 activator	NF-kB expr up	APP 5'UTR act	STAT1 activ conf	NFkB act	STAT3 act STAT1c
CCC(=O)Nc1nc(C)c(-c2csc(Nc3ccccn3)n2)s1	-1	0	24	157*	1.3	49	161*	119	99
COc1ccc(-c2nc(CN3CCC(C(=O)NCC4CCCO4)CC3)c(C)o2)cc1OC (stereo unspecified)	.	.	1	.	.	.	.	.	.
CC(C)(C)C1CCc2onc(C(=O)Nc3cnn(Cc4ccc(F)cc4)c3)c2C1 (stereo unspecified)	-2	0	-5	109	0.86	-10	.	.	.
CCOc1cc(Br)c(COc2ccc(C)nc2[N+](=O)[O-])cc1OCC	.	.	10	.	.	.	.	.	.
COc1ccc(NC(=O)COC(=O)c2cccn2C)cc1S(=O)(=O)N1CCCCC1	.	.	0	.	.	.	.	.	.
Cc1ccc(OCC(=O)c2c(N)n(C)c(=O)n(C)c2=O)c([N+](=O)[O-])n1	.	.	5	.	.	.	.	.	.
C=CCn1c(SCC(=O)Nc2ccc(-c3nc4ccc(C)cc4s3)cc2)nnc1-c1ccccc1	-15	0	0	156*	1.1	146*	198*	110	94
O=C(N[C@H](Cc1ccc(Cl)cc1)C(=O)O)OCC1c2ccccc2-c2ccccc21	.	.	2	.	.	.	.	.	.
Oc1ccc(/C=N/Nc2ncnc3nc[nH]c23)cc1	-13	0	4	.	.	.	.	.	.
C=CCN(C)NC(=S)Nc1ccccc1	16	1	-1	100	0.92	4	.	.	.
CC1=NN(C(=O)c2ccc(C)o2)C(O)(c2ccccc2)C1 (stereo unspecified)	-7	1	4	159*	1	49	109	103	94
CCCN1CCN(C(=O)C(NC(=O)c2ccco2)C(C)C)CC1 (stereo unspecified)	.	.	1	.	.	.	.	.	.
O=C(/C=C/c1cn(-c2ccccc2)nc1-c1ccccc1)Nc1ccc(C(=O)O)cc1	-15	1	4	152*	2.6	12	148*	113	114*
CCC1CCCCN1C(=O)COC(=O)c1cc(C)nc2ccccc12 (stereo unspecified)	.	.	2	.	.	.	.	.	.
COc1cc2c(cc1OC)C(C)N(C(=O)Cc1ccc(C(F)(F)F)cc1)CC2 (stereo unspecified)	.	.	2	.	.	.	.	.	.
Cc1ccsc1/C=N/NC(=O)Nc1ccccc1	-14	0	11	172*	4*	147*	192*	130	98
Cc1cc(NCCN2CCOCC2)n2ncc(-c3ccccc3)c2n1	13	0	39	165*	3	42	219*	146*	152*
Cc1cc(C)n(-c2ccc(C(=O)Nc3sccc3C(N)=O)cc2)n1	-15	0	-10	163*	2.4	171*	211*	124	104
COc1ccc(-c2csc(Nc3ncccc3C)n2)cc1	-12	1	37	185*	12*	154*	253*	143*	106
O=C(N/N=C\c1ccco1)Nc1cccc(Cl)c1	-13	0	52*	153*	3.3*	80	172*	133*	106
COc1ccc(NC(C)=O)cc1CNC(=O)COc1ccccc1C(=O)Nc1cccc(C)c1C	.	.	8	.	.	.	.	.	.
O=C(Nc1ccc2c(c1)Cc1ccccc1-2)c1ccco1	-26	-1	-2	174*	4*	179*	211*	139*	102
COc1ccc(NC(=O)CSc2nc3ccccc3cc2Cc2ccccc2)cc1	-13	0	2	98	1.4	-9	.	.	.
Cc1c(C(=O)N2CCc3ccccc32)oc2ccccc12	-17	1	26	155*	8.2*	156*	217*	141*	150*
Cc1cc(C)c(-c2c(O)c3cnn(-c4ccccc4)c3[nH]c2=O)c(C)c1	4	1	1	102	1.4	-6	.	.	.
SMILES	MDM2 E3 inh	PERK inh	AHR act	STAT1 activator	NF-kB expr up	APP 5'UTR act	STAT1 activ conf	NFkB act	STAT3 act STAT1c
COc1ccc(OC)c(S(=O)(=O)Nc2c(C)cccc2C)c1	-5	1	2	95	1.3	8	.	.	.
COc1ccc(N(CC(=O)N2CCc3ccccc3C2)S(C)(=O)=O)cc1Cl	.	.	-2	.	.	.	.	.	.
O=[N+]([O-])c1cccc(-c2nnc(-c3ccccc3)o2)c1	-7	1	33	153*	3	115	161*	121	100
COc1cc(/C=N/NC(=O)c2ccc(-c3ccccc3)cc2)cc(OC)c1OC	-7	-1	11	112	0.98	-5	.	.	.
O=C(Nc1ccc2c(c1)CCC2)c1cccs1	-21	0	1	157*	6.2*	92	198*	136*	104
Cn1c(O)c(C=Nc2ccc(Br)cc2)sc1=O	-12	1	63*	160*	1.9	165*	189*	136*	99
O=S(=O)(NC1=NCCC1)c1cccc(NS(=O)(=O)c2ccc(OC(F)(F)F)cc2)c1	-2	1	-1	99	1	12	.	.	.
O=C(NN=C1c2ccccc2-c2ccccc21)c1ccccn1	-10	0	8	102	1.1	7	.	.	.
C=CCn1c(C)cc(C(=O)CSc2nc3ccccc3o2)c1C	-40	-1	4	160*	2.2	107	215*	120	103
CC(=Nc1ccc(O)cc1)c1sc2ccccc2c1O	-15	1	10	170*	13*	171*	230*	150*	104
Cc1ccc(/C=C/C(=O)N2CCc3ccccc32)o1	-37	1	12	180*	8.2*	168*	224*	138*	109
CCOc1ccc(/C=N/N(C)c2ccccc2)cc1OC	-15	-1	10	163*	4.9*	88	187*	142*	109
COc1ccc(-c2cc(C(=O)O)c(C)o2)cc1OC	-14	1	-6	152*	2.4	99	218*	79	112*
CCc1ccc(NC(=O)c2ccc3ncsc3c2)cc1	-24	1	.	162*	6.4*	152*	203*	138*	105
COc1ccccc1-c1coc2c(CN3CCOCC3)c(O)ccc2c1=O	.	.	1	.	.	.	.	.	.
CC1CCCN(c2nc(NCc3ccco3)nc(N)c2[N+](=O)[O-])C1 (stereo unspecified)	8	0	11	102	1.6	26	.	.	.
CCOc1ccc(Br)cc1S(=O)(=O)NCCN1CCCC1	.	.	0	.	.	.	.	.	.
O=c1c(C=NCCN2CCNCC2)c(-c2ccccc2)[nH]n1-c1ccc([N+](=O)[O-])cc1	-4	0	4	168*	1.8	8	145*	125	120*

Assay outcomes (PubChem)
